ChEMBL document CHEMBL1142454, “Synthesis and evaluation of novel 4-amino-4,6-androstadiene-3,17-dione: an analog of formestane” (2008)

Columns and labels:
Set-up in all cases: scale not given: the % may be the effect or the level left
SW-620 = experiment: Antitumor activity against human SW620 cells assessed as reduction of cell growth at 10 uM after 48 hrs by SRB assay; format: functional
How it was run: (§1)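 NCI-60 one-dose primary screen at 10^-5 M final. Cells grown in RPMI 1640 with 5% FBS and 2 mM L-glutamine, plated at 5000–40,000 cells/well and preincubated 24 h at 37 °C, 5% CO2. Drug stocks in DMSO, diluted in medium with gentamicin. Exposure 48 h, then fixed in situ with TCA (10% final) for 60 min at 4 °C. Stained with 0.4% SRB in 1% acetic acid, bound dye solubilized in 10 mM trizma base, absorbance read at 515 nm. Reported as mean growth percent; negative values indicate cell kill.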

SK-MEL-28 = experiment: Antitumor activity against human SK-MEL-28 cells assessed as reduction of cell growth at 10 uM after 48 hrs by SRB assay; format: functional
How it was run: (§2)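 NCI 60-cell-line primary screen, single dose 10^-5 M (final). Cells grown in RPMI 1640 with 5% FBS and 2 mM L-glutamine, seeded at 5000–40,000 cells/well and preincubated 24 h at 37 °C, 5% CO2. Compound is dissolved in DMSO, diluted in medium with gentamicin, and exposed 48 h. Cells are fixed with 10% TCA (final) and stained with 0.4% SRB; absorbance is read at 515 nm. Readout is growth percentage.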

U-251 = experiment: Antitumor activity against human U251 cells assessed as reduction of cell growth at 10 uM after 48 hrs by SRB assay; format: functional; how it was run: as §1
[1] = Antitumor activity against human 786-O cells assessed as reduction of cell growth at 10 uM after 48 hrs by SRB assay; format: functional, 786-0; how it was run: as §2
BT-549 = experiment: Antitumor activity against human BT-549 cells assessed as reduction of cell growth at 10 uM after 48 hrs by SRB assay; format: functional; how it was run: as §2
[2] = Antitumor activity against human Hs 578T cells assessed as reduction of cell growth at 10 uM after 48 hrs by SRB assay; format: functional; how it was run: as §2
HOP-92 = experiment: Antitumor activity against human HOP-92 cells assessed as reduction of cell growth at 10 uM after 48 hrs by SRB assay; format: functional; how it was run: as §2
MCF7 [3] = experiment: Antitumor activity against human MCF7 cells assessed as reduction of cell growth at 10 uM after 48 hrs by SRB assay; format: functional; how it was run: as §2
NCI-H226 = experiment: Antitumor activity against human NCI-H226 cells assessed as reduction of cell growth at 10 uM after 48 hrs by SRB assay; format: functional; how it was run: as §2
HCC 2998 = experiment: Antitumor activity against human HCC2998 cells assessed as reduction of cell growth at 10 uM after 48 hrs by SRB assay; format: functional; how it was run: as §2
LOX IMVI = experiment: Antitumor activity against human LOXIMVI cells assessed as reduction of cell growth at 10 uM after 48 hrs by SRB assay; format: functional; how it was run: as §2
MDA-MB-231 = experiment: Antitumor activity against human MDA-MB-231/ATCC cells assessed as reduction of cell growth at 10 uM after 48 hrs by SRB assay; format: functional; how it was run: as §2
SNB-19 = experiment: Antitumor activity against human SNB-19 cells assessed as reduction of cell growth at 10 uM after 48 hrs by SRB assay; format: functional; how it was run: as §2
OVCAR-8 = experiment: Antitumor activity against human OVCAR8 cells assessed as reduction of cell growth at 10 uM after 48 hrs by SRB assay; format: functional; how it was run: as §2
MCF7 [4] = experiment: Antitumor activity against human doxorubicin-resistant MCF7 cells assessed as reduction of cell growth at 10 uM after 48 hrs by SRB assay; format: functional; how it was run: as §1
OVCAR-5 = experiment: Antitumor activity against human OVCAR5 cells assessed as reduction of cell growth at 10 uM after 48 hrs by SRB assay; format: functional; how it was run: as §2
HT-29 = experiment: Antitumor activity against human HT-29 cells assessed as reduction of cell growth at 10 uM after 48 hrs by SRB assay; format: functional; how it was run: as §2
HCT-15 = experiment: Antitumor activity against human HCT-15 cells assessed as reduction of cell growth at 10 uM after 48 hrs by SRB assay; format: functional; how it was run: as §2
HOP-62 = experiment: Antitumor activity against human HOP-62 cells assessed as reduction of cell growth at 10 uM after 48 hrs by SRB assay; format: functional; how it was run: as §2
PC-3 = experiment: Antitumor activity against human PC-3 cells assessed as reduction of cell growth at 10 uM after 48 hrs by SRB assay; format: functional; how it was run: as §2
SK-OV-3 = experiment: Antitumor activity against human SKOV3 cells assessed as reduction of cell growth at 10 uM after 48 hrs by SRB assay; format: functional; how it was run: as §2
SF-539 = experiment: Antitumor activity against human SF-539 cells assessed as reduction of cell growth at 10 uM after 48 hrs by SRB assay; format: functional; how it was run: as §2
ACHN = experiment: Antitumor activity against human ACHN cells assessed as reduction of cell growth at 10 uM after 48 hrs by SRB assay; format: functional; how it was run: as §2
SK-MEL-5 = experiment: Antitumor activity against human SK-MEL-5 cells assessed as reduction of cell growth at 10 uM after 48 hrs by SRB assay; format: functional; how it was run: as §2
T47D = experiment: Antitumor activity against human T47D cells assessed as reduction of cell growth at 10 uM after 48 hrs by SRB assay; format: functional; how it was run: as §1
SF-268 = experiment: Antitumor activity against human SF-268 cells assessed as reduction of cell growth at 10 uM after 48 hrs by SRB assay; format: functional; how it was run: as §2
NCI-H23 = experiment: Antitumor activity against human NCI-H23 cells assessed as reduction of cell growth at 10 uM after 48 hrs by SRB assay; format: functional; how it was run: as §2
KM12 = experiment: Antitumor activity against human KM12 cells assessed as reduction of cell growth at 10 uM after 48 hrs by SRB assay; format: functional; how it was run: as §2
SNB-75 = experiment: Antitumor activity against human SNB75 cells assessed as reduction of cell growth at 10 uM after 48 hrs by SRB assay; format: functional; how it was run: as §2
HL-60(TB) = experiment: Antitumor activity against human HL-60(TB) cells assessed as reduction of cell growth at 10 uM after 48 hrs by SRB assay; format: functional; how it was run: as §2
RXF 393 = experiment: Antitumor activity against human RXF 393 cells assessed as reduction of cell growth at 10 uM after 48 hrs by SRB assay; format: functional; how it was run: as §2
K562 = experiment: Antitumor activity against human K-562 cells assessed as reduction of cell growth at 10 uM after 48 hrs by SRB assay; format: functional; how it was run: as §2
UACC-257 = experiment: Antitumor activity against human UACC-257 cells assessed as reduction of cell growth at 10 uM after 48 hrs by SRB assay; format: functional; how it was run: as §1
SN12C = experiment: Antitumor activity against human SN12C cells assessed as reduction of cell growth at 10 uM after 48 hrs by SRB assay; format: functional; how it was run: as §2
OVCAR-4 = experiment: Antitumor activity against human OVCAR4 cells assessed as reduction of cell growth at 10 uM after 48 hrs by SRB assay; format: functional; how it was run: as §2
IGROV-1 = experiment: Antitumor activity against human IGROV1 cells assessed as reduction of cell growth at 10 uM after 48 hrs by SRB assay; format: functional; how it was run: as §2
CCRF-CEM = experiment: Antitumor activity against human CCRF-CEM cells assessed as reduction of cell growth at 10 uM after 48 hrs by SRB assay; format: functional; how it was run: as §2

C[C@]12CCC(=O)C(N)=C1C=C[C@@H]1[C@@H]2CC[C@]2(C)C(=O)CC[C@@H]12.Cl
Activity (SW-620): 15.36% | Activity (SK-MEL-28): 103.4% | Activity (U-251): 54.19% | Activity [1]: 89.28% | Activity (BT-549): 82.63% | Activity [2]: 112.26% | Activity (HOP-92): 61.94% | Activity (MCF7 [3]): -15.97% | Activity (NCI-H226): 96.3% | Activity (HCC 2998): 96.01% | Activity (LOX IMVI): 60.57% | Activity (MDA-MB-231): 100.87% | Activity (SNB-19): 102.8% | Activity (OVCAR-8): 44.03% | Activity (MCF7 [4]): 68.71% | Activity (OVCAR-5): 107.69% | Activity (HT-29): 51.17% | Activity (HCT-15): 72.99% | Activity (HOP-62): 111.88% | Activity (PC-3): 46.51% | Activity (SK-OV-3): 120.27% | Activity (SF-539): 82.75% | Activity (ACHN): 88.16% | Activity (SK-MEL-5): 69.71% | Activity (T47D): 73.66% | Activity (SF-268): 89.03% | Activity (NCI-H23): 74.07% | Activity (KM12): 39.52% | Activity (SNB-75): 94.19% | Activity (HL-60(TB)): 52.53% | Activity (RXF 393): 95.21% | Activity (K562): -26.94% | Activity (UACC-257): 86.69% | Activity (SN12C): 88.53% | Activity (OVCAR-4): 61.98% | Activity (IGROV-1): 49.46% | Activity (CCRF-CEM): 6.62%

C[C@]12CC[C@H]3[C@@H](CCC4=CC(=O)CC[C@@]43CF)[C@@H]1CCC2=O
Activity (SW-620): 125.89% | Activity (SK-MEL-28): 116.5% | Activity (U-251): 111.4% | Activity [1]: 105.6% | Activity (BT-549): 97.23% | Activity [2]: 127.96% | Activity (HOP-92): 113.59% | Activity (MCF7 [3]): 130.43% | Activity (NCI-H226): 111.29% | Activity (HCC 2998): 139.86% | Activity (LOX IMVI): 96.65% | Activity (MDA-MB-231): 117.71% | Activity (SNB-19): 109.3% | Activity (OVCAR-8): 94.26% | Activity (MCF7 [4]): 107.98% | Activity (OVCAR-5): 118.37% | Activity (HT-29): 116.4% | Activity (HCT-15): 106.17% | Activity (HOP-62): 123.96% | Activity (SK-OV-3): 120.5% | Activity (SF-539): 105.8% | Activity (ACHN): 119.9% | Activity (SK-MEL-5): 108.7% | Activity (T47D): 39.44% | Activity (SF-268): 109.8% | Activity (NCI-H23): 106.48% | Activity (KM12): 117.01% | Activity (SNB-75): 90.07% | Activity (HL-60(TB)): 112.8% | Activity (RXF 393): 67.71% | Activity (K562): 93.48% | Activity (UACC-257): 97.04% | Activity (SN12C): 113.5% | Activity (OVCAR-4): 98.85% | Activity (IGROV-1): 62.42% | Activity (CCRF-CEM): 88.21%
